Data published in ChEMBL document CHEMBL2010780, “Pyridine Carboxamides: Potent Palm Site Inhibitors of HCV NS5B Polymerase” (ACS Med Chem Lett, 2010).
Activity calls are given as the source filed them. No cut-off for these calls is given here.

Tests used:
[1] = Inhibition of Hepatitis C virus genotype 1b Con1 NS5B Cdelta21 polymerase assessed as incorporation of [33P]-CTP into heteropolymer RNA template after 2 hrs; design: species or system Hepacivirus hominis; conditions: Con1, 2 h
Summary of the method: (§1)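 Each value is the mean of duplicate experiments run on two separate weighings of compound.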

[2] = Cytotoxicity against human HuH7 cells after 3 days by MTS assay; assay type: cell-based, Huh-7; summary of the method: as §1
Hepatitis C virus [3] = assay: Antiviral activity against Hepatitis C virus genotype 1b Con1 infected in human HuH7 cells assessed as inhibition of viral RNA replication after 3 by real time PCR analysis; assay type: functional, organism-based, Hepacivirus hominis, Huh-7; summary of the method: as §1
Hepatitis C virus [4] = assay: Ratio of IC50 for Hepatitis C virus genotype 1b Con1 NS5B Cdelta21 polymerase palm site 1 G554D mutant to IC50 for Hepatitis C virus genotype 1b Con1 NS5B Cdelta21 polymerase; design: species or system Hepacivirus hominis
Hepatitis C virus [5] = assay: Ratio of IC50 for Hepatitis C virus genotype 1b Con1 NS5B Cdelta21 polymerase palm site 2 C316Y mutant to IC50 for Hepatitis C virus genotype 1b Con1 NS5B Cdelta21 polymerase; design: species or system Hepacivirus hominis
[6] = tested on: Hepatitis C virus genotype 3; assay: Inhibition of Hepatitis C virus genotype 3 NS5B Cdelta21 polymerase up to 10 uM
Hepatitis C virus [7] = assay: Ratio of IC50 for Hepatitis C virus genotype 1b Con1 NS5B Cdelta21 polymerase palm site 2 C316N mutant to IC50 for Hepatitis C virus genotype 1b Con1 NS5B Cdelta21 polymerase; design: species or system Hepacivirus hominis
[8] = tested on: Hepatitis C virus genotype 4; assay: Inhibition of Hepatitis C virus genotype 4 NS5B Cdelta21 polymerase up to 10 uM
Hepatitis C virus [9] = assay: Ratio of IC50 for Hepatitis C virus genotype 1b Con1 NS5B Cdelta21 polymerase thumb site 1 P495L mutant to IC50 for Hepatitis C virus genotype 1b Con1 NS5B Cdelta21 polymerase; design: species or system Hepacivirus hominis
Hepatitis C virus [10] = assay: Ratio of IC50 for Hepatitis C virus genotype 1b Con1 NS5B Cdelta21 polymerase palm site 1 M414T mutant to IC50 for Hepatitis C virus genotype 1b Con1 NS5B Cdelta21 polymerase; design: species or system Hepacivirus hominis
[11] = tested on: Hepatitis C virus genotype 2; assay: Inhibition of Hepatitis C virus genotype 2 NS5B Cdelta21 polymerase up to 10 uM
Hepacivirus hominis [12] = assay: Ratio of IC50 for Hepatitis C virus subtype 1a H77 NS5B Cdelta21 polymerase to IC50 for Hepatitis C virus genotype 1b Con1 NS5B Cdelta21 polymerase
Hepatitis C virus [13] = assay: Ratio of IC50 for Hepatitis C virus genotype 1b Con1 NS5B Cdelta21 polymerase thumb site 2 M423T mutant to IC50 for Hepatitis C virus genotype 1b Con1 NS5B Cdelta21 polymerase; design: species or system Hepacivirus hominis
Hepacivirus hominis [14] = assay: Ratio of IC50 for Hepatitis C virus subtype 1b BK NS5B Cdelta21 polymerase to IC50 for Hepatitis C virus genotype 1b Con1 NS5B Cdelta21 polymerase
[15] = Hepatitis C virus, Con1, Huh-7, read-out: EC50

Structure (SMILES)	IC50 [1] [µM]	CC50 at 72 h [2] [µM]	also measured
CC(C)c1ccc(NC(=O)c2ccnnc2)c(N2CCN(c3cnccn3)CC2)c1	> 20		
CC(C)c1ccc(NC(=O)C2CCCNC2)c(N2CCN(c3cnccn3)CC2)c1 (stereo not drawn)	> 200		
CC(C)c1ccc(NC(=O)c2ccccn2)c(N2CCN(c3cnccn3)CC2)c1	> 20		
CC(C)c1ccc(NC(=O)c2ccc(C(F)(F)F)nc2)c(N2CCN(c3cnccn3)CC2)c1	> 20		
CC(C)c1ccc(NC(=O)c2cccnc2-c2ccccc2)c(N2CCN(c3cnccn3)CC2)c1	> 200	15	EC50 (Hepatitis C virus [3]; huh-7): ND(toxic)
Cc1n[nH]cc1C(=O)Nc1ccc(C(C)C)cc1N1CCN(c2cnccn2)CC1	> 200		
CC(C)c1ccc(NC(=O)c2cncnc2)c(N2CCN(c3cnccn3)CC2)c1	> 20		
CC(C)c1ccc(NC(=O)C2CCOCC2)c(N2CCN(c3cnccn3)CC2)c1	> 20		
CC(C)c1ccc(NC(=O)c2cccnc2)c(N2CCN(c3cncc(-c4ccccc4)n3)CC2)c1	17		
CNCC(=O)N1CCN(c2cc(C(C)C)ccc2NC(=O)c2cccnc2)CC1	> 200		
CC(C)c1ccc(NC(=O)c2cccnc2)c(N2CCN(S(C)(=O)=O)CC2)c1	> 200		
Cc1cnc(C(=O)Nc2ccc(C(C)C)cc2N2CCN(c3cnccn3)CC2)cn1	> 20		
CCOC(=O)c1ccc(NC(=O)c2cccnc2)c(N2CCN(c3cnccn3)CC2)c1	> 5		
CC(C)c1ccc(NC(=O)C2CCOC2)c(N2CCN(c3cnccn3)CC2)c1 (stereo not drawn)	20		
Cc1cnc(N2CCN(c3cc(C(C)C)ccc3NC(=O)c3cccnc3)CC2)s1	15		
CC(C)c1ccc(NC(=O)c2cccc(O)n2)c(N2CCN(c3cnccn3)CC2)c1	46	17	EC50 (Hepatitis C virus [3]; huh-7): ND(toxic)
C=C(C)c1ncccc1C(=O)Nc1ccc(C(C)C)cc1N1CCN(c2cnccn2)CC1	> 200		
COc1ncccc1C(=O)Nc1ccc(C(C)C)cc1N1CCN(c2cnccn2)CC1	> 20		
CC(C)c1ccc(NC(=O)c2cccnc2)c(N2CCN(C(=O)Nc3ccccc3)CC2)c1	> 100		
CC(C)c1ccc(NC(=O)c2cccnc2O)c(N2CCN(c3cnccn3)CC2)c1	> 200		
CC(C)c1ccc(NC(=O)c2cnccc2C(F)(F)F)c(N2CCN(c3cnccn3)CC2)c1	> 20		
CC(C)c1ccc(NC(=O)c2cccnc2)c(N2CCN(C(=O)CN(C)C)CC2)c1	> 200		
CC(C)c1ccc(NC(=O)c2cnc3[nH]ccc3c2)c(N2CCN(c3cnccn3)CC2)c1	> 20		
O=C(Nc1ccc(Br)cc1N1CCN(c2cnccn2)CC1)c1cccnc1	> 20		
CNC(=O)c1c(-c2ccc(F)cc2)oc2cc(N(CCO)S(C)(=O)=O)c(C3CC3)cc12 [NESBUVIR]			Ratio IC50 (Hepatitis C virus [4]): 1; Ratio IC50 (Hepatitis C virus [5]): 50; inhibition [6]: inactive; Ratio IC50 (Hepatitis C virus [7]): 3; inhibition [8]: inactive; Ratio IC50 (Hepatitis C virus [9]): 1; Ratio IC50 (Hepatitis C virus [10]): 1.5; inhibition [11]: inactive; Ratio IC50 (Hepacivirus hominis [12]): 1; Ratio IC50 (Hepatitis C virus [13]): 1; Ratio IC50 (Hepacivirus hominis [14]): 6
CC(C)c1ccc(NC(=O)c2ccnc(NC(=O)C(C)(C)C)c2)c(N2CCN(c3cnccn3)CC2)c1	> 20		
CC(C)(C)CC[C@@]1(C)CC(C2=NS(=O)(=O)c3cc(NS(C)(=O)=O)ccc3N2)=C(O)c2ccccc21			Ratio IC50 (Hepatitis C virus [4]): 100; Ratio IC50 (Hepatitis C virus [5]): 3; inhibition [6]: inactive; Ratio IC50 (Hepatitis C virus [7]): 1; inhibition [8]: inactive; Ratio IC50 (Hepatitis C virus [9]): 1; Ratio IC50 (Hepatitis C virus [10]): 1; inhibition [11]: inactive; Ratio IC50 (Hepacivirus hominis [12]): 1; Ratio IC50 (Hepatitis C virus [13]): 1; Ratio IC50 (Hepacivirus hominis [14]): 1
Cc1c(F)ccc(F)c1C(=O)Nc1ccc(C(C)C)cc1N1CCN(c2cnccn2)CC1	54	11	EC50 (Hepatitis C virus [3]; huh-7): ND(toxic)
Cc1nocc1C(=O)Nc1ccc(C(C)C)cc1N1CCN(c2cnccn2)CC1	> 200		
CC(C)c1ccc(NC(=O)c2cccnc2)c(N2CCN(C(=O)OC(C)(C)C)CC2)c1	> 200		

More lines, in order of falling IC50 [1], values ahead:

IC50 [1] [µM]	Structure (SMILES)	CC50 at 72 h [2] [µM]	also measured
15	Cc1occc1C(=O)Nc1ccc(C(C)C)cc1N1CCN(c2cnccn2)CC1		
14	Cc1ccc(C(=O)Nc2ccc(C(C)C)cc2N2CCN(c3cnccn3)CC2)cn1	11	EC50 (Hepatitis C virus [3]; huh-7): ND(toxic)
14	Cc1ncoc1C(=O)Nc1ccc(C(C)C)cc1N1CCN(c2cnccn2)CC1		
13	Cc1oncc1C(=O)Nc1ccc(C(C)C)cc1N1CCN(c2cnccn2)CC1		
12	O=C(Nc1ccc(C2CC2)cc1N1CCN(c2cnccn2)CC1)c1cccnc1		
10	Cc1nc(N(C)C)sc1C(=O)Nc1ccc(C(C)C)cc1N1CCN(c2cnccn2)CC1	> 10	EC50 (Hepatitis C virus [3]; [15]): 6.9 µM
7.3	CC(C)c1ccc(NC(=O)c2cccnc2)c(N2CCN(c3ccccn3)CC2)c1	> 50	EC50 (Hepatitis C virus [3]; [15]): > 50 µM
7	CC(C)c1ccc(NC(=O)c2ccsc2)c(N2CCN(c3cnccn3)CC2)c1	28	EC50 (Hepatitis C virus [3]; [15]): 6.5 µM
6.7	CC(C)c1ccc(NC(=O)c2cnc3ccccc3c2)c(N2CCN(c3cnccn3)CC2)c1	6	EC50 (Hepatitis C virus [3]; [15]): 1.8 µM
5.6	Cc1c(F)cc(C(=O)Nc2ccc(C(C)C)cc2N2CCN(c3cnccn3)CC2)cc1F	> 50	EC50 (Hepatitis C virus [3]; [15]): > 50 µM
5	CC(C)c1ccc(NC(=O)c2cccnc2)c(N2CCN(c3nsc(Cl)n3)CC2)c1	> 10	EC50 (Hepatitis C virus [3]; [15]): > 10 µM
3.9	Cc1csc(N2CCN(c3cc(C(C)C)ccc3NC(=O)c3cccnc3)CC2)n1	27	EC50 (Hepatitis C virus [3]; [15]): 6 µM
3	Cc1nc(Br)sc1C(=O)Nc1ccc(C(C)C)cc1N1CCN(c2cnccn2)CC1	> 10	EC50 (Hepatitis C virus [3]; [15]): > 10 µM
3	CC(C)c1ccc(NC(=O)c2cccnc2)c(N2CCN(c3cnccn3)CC2)c1	54	EC50 (Hepatitis C virus [3]; [15]): 20 µM
2.5	CC(C)c1ccc(NC(=O)c2cccnc2)c(N2CCN(c3nccs3)CC2)c1	> 50	EC50 (Hepatitis C virus [3]; [15]): > 50 µM
2.3	Cc1cncc(C(=O)Nc2ccc(C(C)C)cc2N2CCN(c3cnccn3)CC2)c1	13	EC50 (Hepatitis C virus [3]; huh-7): ND(toxic)
2.3	CC(C)c1ccc(NC(=O)c2cccnc2C(F)(F)F)c(N2CCN(c3cnccn3)CC2)c1	4.5	EC50 (Hepatitis C virus [3]; huh-7): ND(toxic)
2.3	CC(C)c1ccc(NC(=O)c2cccnc2)c(N2CCN(c3ncccn3)CC2)c1	37	EC50 (Hepatitis C virus [3]; huh-7): ND(toxic)
2.2	CC(C)c1ccc(NC(=O)c2cccnc2F)c(N2CCN(c3cnccn3)CC2)c1	17	EC50 (Hepatitis C virus [3]; huh-7): ND(toxic)
2	CC(C)c1ccc(NC(=O)c2cccnc2C2CC2)c(N2CCN(c3cnccn3)CC2)c1	21	EC50 (Hepatitis C virus [3]; huh-7): ND(toxic)
1.5	Cc1ccnc(N2CCN(c3cc(C(C)C)ccc3NC(=O)c3cccnc3)CC2)n1	14	EC50 (Hepatitis C virus [3]; huh-7): ND(toxic)
1	CC(C)c1ccc(NC(=O)c2cccnc2N)c(N2CCN(c3cnccn3)CC2)c1	30	EC50 (Hepatitis C virus [3]; huh-7): ND(toxic)
1	CC(C)c1ccc(NC(=O)c2cccnc2)c(N2CCN(c3cncc(C4CC4)n3)CC2)c1	1	EC50 (Hepatitis C virus [3]; huh-7): ND(toxic)
0.58	Cc1ncsc1C(=O)Nc1ccc(C(C)C)cc1N1CCN(c2cnccn2)CC1	25	EC50 (Hepatitis C virus [3]; huh-7): ND(toxic)
0.56	CC(C)c1ccc(NC(=O)c2cccnc2)c(N2CCN(c3ccncn3)CC2)c1	27	EC50 (Hepatitis C virus [3]; huh-7): ND(toxic)
0.54	Cc1c(F)cc(F)cc1C(=O)Nc1ccc(C(C)C)cc1N1CCN(c2cnccn2)CC1	20	EC50 (Hepatitis C virus [3]; huh-7): ND(toxic)
0.5	Cc1cncc(N2CCN(c3cc(C(C)C)ccc3NC(=O)c3cccnc3)CC2)n1	23	EC50 (Hepatitis C virus [3]; huh-7): ND(toxic)
0.16	Cc1nccc(N2CCN(c3cc(C(C)C)ccc3NC(=O)c3cccnc3)CC2)n1	25	EC50 (Hepatitis C virus [3]; huh-7): ND(toxic)
0.1	Cc1ncccc1C(=O)Nc1ccc(C(C)C)cc1N1CCN(c2ccncn2)CC1	20	EC50 (Hepatitis C virus [3]; [15]): 1.1 µM
0.027	CSCc1nccc(N2CCN(c3cc(C(C)C)ccc3NC(=O)c3cccnc3C)CC2)n1	19	EC50 (Hepatitis C virus [3]; [15]): 2.2 µM
